Measurements published in PMC4303305 (Biochemistry, 2014).
Entries after “also recorded” stand apart in the source; their conditions may differ. Read-outs that look alike come from different tables or passages of the source.

Legend:
[1] = Size-exclusion FPLC retention of nitrophorins, mutants and ligand complexes; type: physicochemical, Rhodnius prolixus; settings: for dimer formation: under any conditions / at any pH
In short: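 Analytical run on Superdex75 at 4 °C in 100 mM sodium acetate, NaCl added to 220 mM total ionic strength. Protein at 1 mM was run at pH 5.0, 5.25, 5.5 and 5.75. Separately, protein from 1 to 0.025 mM was run at pH 5.0. Elution position compared with molecular weight standards.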

[2] = cited from earlier work
[3] = Stopped-flow kinetics of release of NO from the nitrophorins; type: binding, Rhodnius prolixus; settings: 5–10 μM in 100 mM sodium phosphate buffer
In short: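 Stopped-flow measurement of NO release from NO-bound nitrophorins with native or M0-bearing N-termini. Dissociation Kd obtained at pH 5.0 and 7.5 in dilute solution, 5–10 μM protein in 100 mM sodium phosphate buffer.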

[4] = type: physicochemical, Rhodnius prolixus; settings: pH 7.3; 0.88 mM; NO bound
In short: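 Recombinant nitrophorin refolded from inclusion bodies, reconstituted with excess hemin at pH 7.5, then purified by size-exclusion at pH 5.0. ¹H{¹⁵N} HSQC spectra recorded across pH: 0.2 mM protein at pH 5.0, 5.5 and 6.0; 0.8 mM at pH 6.5. pH 6.5 peaks assigned from pH 7.3 assignments, following cross-peaks through intermediate spectra. NO-bound sample run at 3.7 mM and after dilution to 0.88 mM.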

B1: A1K: site-directed mutant of NP4, M0 present (N-terminus MKCTK...) (protein)
chain: MKCTKNAIAQTGFNKDKYFNGDVWYVTDYLDLEPDDVPKRYCAALAAGTASGKLKEALYHYDPKTQDTFYDVSELQVESLGKYTANFKKVDKNGNVKVAVTAGNYYTFTVMYADDSSALIHTCLHKGNKDLGDLYAVLNRNKDAAAGDKVKSAVSAATLEFSKFISTKENNCAYDNDSLKSLLTK
monomer or dimer on the size-exclusion column ([1]; pH 5.0): monomer

B2: (M0)NP1: recombinant NP1 retaining methionine M0 at the N-terminus (MKCTK...) (protein)
chain: MKCTKNALAQTGFNKDKYFNGDVWYVTDYLDLEPDDVPKRYCAALAAGTASGKLKEALYHYDPKTQDTFYDVSELQEESPGKYTANFKKVEKNGNVKVDVTSGNYYTFTVMYADDSSALIHTCLHKGNKDLGDLYAVLNRNKDTNAGDKVKGAVTAASLKFSDFISTKDNKCEYDNVSLKSLLTK
NO Kd (NO dissociation) ([2]; column pH 7.5, measured at pH 8.0 rather than pH 7.5 (footnote a)): 2.2 ± 0.01 ^a s^–1
NO Kd (NO dissociation) ([2]; pH 5.0, ref 17): 0.20 ± 0.01 s^–1
NO Kd (NO dissociation) ([3]; pH 5.0): 0.426 ± 0.005 s^–1
NO Kd (NO dissociation) ([3]; pH 7.5): 2.32 ± 0.07 s^–1
monomer or dimer on the size-exclusion column ([1]; pH 5.0): not a dimer
dimer formation [1]: do not form dimers
dimer formation ([1]; listed as recombinant NP1): not a dimer at any pH

B3: NP1(K1A) (protein)
chain: ACTKNALAQTGFNKDKYFNGDVWYVTDYLDLEPDDVPKRYCAALAAGTASGKLKEALYHYDPKTQDTFYDVSELQEESPGKYTANFKKVEKNGNVKVDVTSGNYYTFTVMYADDSSALIHTCLHKGNKDLGDLYAVLNRNKDTNAGDKVKGAVTAASLKFSDFISTKDNKCEYDNVSLKSLLTK
monomer or dimer on the size-exclusion column ([1]; pH 5.0): broad peak that encompasses the retention times expected for a dimer and a monomer
monomer or dimer on the size-exclusion column ([1]; pH 5.0, NO added / bound): form dimers; also recorded: two peaks, the first of which is the dimer

B4: (M0)NP1sym: (M0)NP1 containing the symmetrical heme, 2,4-dimethyldeuterohemin (protein, UniProt Q26239 24-207, looked up)
Nitrophorin-1: KCTKNALAQTGFNKDKYFNGDVWYVTDYLDLEPDDVPKRYCAALAAGTASGKLKEALYHYDPKTQDTFYDVSELQEESPGKYTANFKKVEKNGNVKVDVTSGNYYTFTVMYADDSSALIHTCLHKGNKDLGDLYAVLNRNKDTNAGDKVKGAVTAASLKFSDFISTKDNKCEYDNVSLKSLLTK
modifications: Met0; 2,4-dimethyldeuterohemin heme
NO Kd (NO dissociation) ([3]; pH 5.0): 0.218 ± 0.004 s^–1
NO Kd (NO dissociation) ([3]; pH 7.5): 2.66 ± 0.27 s^–1

B5: Nat. N-term NP1 ^c: native N-terminal NP1 (N-terminus KC...) (protein, UniProt Q26239 24-207, looked up)
Nitrophorin-1: KCTKNALAQTGFNKDKYFNGDVWYVTDYLDLEPDDVPKRYCAALAAGTASGKLKEALYHYDPKTQDTFYDVSELQEESPGKYTANFKKVEKNGNVKVDVTSGNYYTFTVMYADDSSALIHTCLHKGNKDLGDLYAVLNRNKDTNAGDKVKGAVTAASLKFSDFISTKDNKCEYDNVSLKSLLTK
NO Kd (NO dissociation) ([3]; pH 5.0): 0.032 ± 0.011 s^–1
NO Kd (NO dissociation) ([3]; pH 7.5): 1.11 ± 0.04 s^–1

B6: native N-terminal NP1: NP1 expressed with a leader sequence, giving the native N-terminus KCTK... (protein)
chain: KCTKNALAQTGFNKDKYFNGDVWYVTDYLDLEPDDVPKRYCAALAAGTASGKLKEALYHYDPKTQDTFYDVSELQEESPGKYTANFKKVEKNGNVKVDVTSGNYYTFTVMYADDSSALIHTCLHKGNKDLGDLYAVLNRNKDTNAGDKVKGAVTAASLKFSDFISTKDNKCEYDNVSLKSLLTK
modifications: left off: His6, C-terminal, kept
monomer or dimer on the size-exclusion column ([1]; pH 5.0, NO added / bound): form dimers

B7: D30A (protein)
chain: ACTKNAIAQTGFNKDKYFNGDVWYVTDYLALEPDDVPKRYCAALAAGTASGKLKEALYHYDPKTQDTFYDVSELQVESLGKYTANFKKVDKNGNVKVAVTAGNYYTFTVMYADDSSALIHTCLHKGNKDLGDLYAVLNRNKDAAAGDKVKSAVSAATLEFSKFISTKENNCAYDNDSLKSLLTK
monomer or dimer on the size-exclusion column ([1]; pH 5.0): monomers

B8: K125A (protein)
chain: ACTKNAIAQTGFNKDKYFNGDVWYVTDYLDLEPDDVPKRYCAALAAGTASGKLKEALYHYDPKTQDTFYDVSELQVESLGKYTANFKKVDKNGNVKVAVTAGNYYTFTVMYADDSSALIHTCLHAGNKDLGDLYAVLNRNKDAAAGDKVKSAVSAATLEFSKFISTKENNCAYDNDSLKSLLTK
monomer or dimer on the size-exclusion column ([1]; pH 5.0): dimers

B9: NP4 apoprotein: NP4 without heme (protein)
chain: ACTKNAIAQTGFNKDKYFNGDVWYVTDYLDLEPDDVPKRYCAALAAGTASGKLKEALYHYDPKTQDTFYDVSELQVESLGKYTANFKKVDKNGNVKVAVTAGNYYTFTVMYADDSSALIHTCLHKGNKDLGDLYAVLNRNKDAAAGDKVKSAVSAATLEFSKFISTKENNCAYDNDSLKSLLTK
monomer or dimer on the size-exclusion column ([1]; pH 5.0): monomeric

B10: NP4-ImH: NP4 with imidazole bound (protein)
chain: ACTKNAIAQTGFNKDKYFNGDVWYVTDYLDLEPDDVPKRYCAALAAGTASGKLKEALYHYDPKTQDTFYDVSELQVESLGKYTANFKKVDKNGNVKVAVTAGNYYTFTVMYADDSSALIHTCLHKGNKDLGDLYAVLNRNKDAAAGDKVKSAVSAATLEFSKFISTKENNCAYDNDSLKSLLTK
monomer or dimer on the size-exclusion column ([1]; pH 5.0): dimers

B11: R39A (protein)
chain: ACTKNAIAQTGFNKDKYFNGDVWYVTDYLDLEPDDVPKAYCAALAAGTASGKLKEALYHYDPKTQDTFYDVSELQVESLGKYTANFKKVDKNGNVKVAVTAGNYYTFTVMYADDSSALIHTCLHKGNKDLGDLYAVLNRNKDAAAGDKVKSAVSAATLEFSKFISTKENNCAYDNDSLKSLLTK
monomer or dimer on the size-exclusion column ([1]; pH 5.0): dimers

B12: K38A (protein)
chain: ACTKNAIAQTGFNKDKYFNGDVWYVTDYLDLEPDDVPARYCAALAAGTASGKLKEALYHYDPKTQDTFYDVSELQVESLGKYTANFKKVDKNGNVKVAVTAGNYYTFTVMYADDSSALIHTCLHKGNKDLGDLYAVLNRNKDAAAGDKVKSAVSAATLEFSKFISTKENNCAYDNDSLKSLLTK
monomer or dimer on the size-exclusion column ([1]; pH 5.0): dimers

B13: K125E (protein)
chain: ACTKNAIAQTGFNKDKYFNGDVWYVTDYLDLEPDDVPKRYCAALAAGTASGKLKEALYHYDPKTQDTFYDVSELQVESLGKYTANFKKVDKNGNVKVAVTAGNYYTFTVMYADDSSALIHTCLHEGNKDLGDLYAVLNRNKDAAAGDKVKSAVSAATLEFSKFISTKENNCAYDNDSLKSLLTK
monomer or dimer on the size-exclusion column ([1]; pH 5.0): dimers

B14: Hm complex: NP4 with histamine bound to the heme iron (protein)
chain: ACTKNAIAQTGFNKDKYFNGDVWYVTDYLDLEPDDVPKRYCAALAAGTASGKLKEALYHYDPKTQDTFYDVSELQVESLGKYTANFKKVDKNGNVKVAVTAGNYYTFTVMYADDSSALIHTCLHKGNKDLGDLYAVLNRNKDAAAGDKVKSAVSAATLEFSKFISTKENNCAYDNDSLKSLLTK
monomer or dimer on the size-exclusion column ([1]; all pH values, including those below 6.0): monomer
monomer or dimer on the size-exclusion column ([1]; pH 5.0): monomer

B15: D30N (protein)
chain: ACTKNAIAQTGFNKDKYFNGDVWYVTDYLNLEPDDVPKRYCAALAAGTASGKLKEALYHYDPKTQDTFYDVSELQVESLGKYTANFKKVDKNGNVKVAVTAGNYYTFTVMYADDSSALIHTCLHKGNKDLGDLYAVLNRNKDAAAGDKVKSAVSAATLEFSKFISTKENNCAYDNDSLKSLLTK
monomer or dimer on the size-exclusion column ([1]; pH 5.0): monomers

B16: NP4-NO: NP4 with nitric oxide bound to the heme (protein)
chain: ACTKNAIAQTGFNKDKYFNGDVWYVTDYLDLEPDDVPKRYCAALAAGTASGKLKEALYHYDPKTQDTFYDVSELQVESLGKYTANFKKVDKNGNVKVAVTAGNYYTFTVMYADDSSALIHTCLHKGNKDLGDLYAVLNRNKDAAAGDKVKSAVSAATLEFSKFISTKENNCAYDNDSLKSLLTK
state of the dimer [4]: still highly dimerized
monomer or dimer on the size-exclusion column ([1]; pH 5.0): dimer
